“And” between values parts separate entries of the source, which are not always exact repeats. Equal values may be shown once.
Experiments:
Rattus norvegicus [1] = assay: Ratio of distribution of radioactivity in rat brain region prefrontal cortex and cerebellum 60 min after intravenous administration of iodine labeled compound in presence of RTI-113 blocker in study 1; type: ADME, organism-based; conditions: in vivo, 1 h
Rattus norvegicus [2] = assay: Distribution of radioactivity in rat brain hypothalamus 60 min after intravenous administration of iodine labeled compound; type: ADME, organism-based; conditions: in vivo, 1 h
Summary of the method: (§1)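 Male Sprague–Dawley rats (225–300 g) under ketamine received 10 µCi radioligand iv (tail vein) in 10% EtOH/saline. Hypothalamus, prefrontal cortex, striatum, pons and cerebellum were dissected, weighed and gamma-counted. % injected dose/g was taken from decay-corrected counts versus diluted dose. Mean ± SE and range, n=5 (5, 30 min) or 4 (60, 120 min).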

Rattus norvegicus [3] = assay: Distribution of radioactivity in rat brain region pons 60 min after intravenous administration of iodine labeled compound in presence of RTI-113 blocker in study 1; type: ADME, organism-based; conditions: in vivo, 1 h
Summary of the method: (§2)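 Male Sprague–Dawley rats (250–300 g), ketamine-anesthetized. Blocker (2 mg/kg) or none was given iv 15 min before tail-vein radioligand (10 µCi in 0.2 mL 10% EtOH/saline). Rats were killed at 60 min with im pentobarbital. Brain regions were dissected, weighed and gamma-counted. % dose/g was taken from decay-corrected, background-subtracted counts versus the injected dose.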

Rattus norvegicus [4] = assay: Distribution of radioactivity in rat brain striatum 120 min after intravenous administration of iodine labeled compound; type: ADME, organism-based; conditions: in vivo, 2 h
Summary of the method: (§3)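 Male Sprague–Dawley rats (225–300 g) under ketamine anaesthesia were given [123I]ZIENT (10 μCi) in 0.2 mL 10% EtOH/0.9% NaCl into the tail vein, with a saline flush. Hypothalamus, prefrontal cortex, striatum, pons and cerebellum were dissected and gamma-counted. % injected dose/g came from decay-corrected counts against the diluted injected dose, and region/cerebellum ratios were taken from these. Mean ± SE, n=4–5.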

Rattus norvegicus [5] = assay: Ratio of distribution of radioactivity in rat brain hypothalamus and cerebellum 30 min after intravenous administration of iodine labeled compound; type: ADME, organism-based; conditions: in vivo, 0.5 h; summary of the method: as §3
Rattus norvegicus [6] = assay: Ratio of distribution of radioactivity in rat brain prefrontal cortex and cerebellum 30 min after intravenous administration of iodine labeled compound; type: ADME, organism-based; conditions: in vivo, 0.5 h; summary of the method: as §3
Rattus norvegicus [7] = assay: Ratio of distribution of radioactivity in rat brain hypothalamus and cerebellum 120 min after intravenous administration of iodine labeled compound; type: ADME, organism-based; conditions: in vivo, 2 h; summary of the method: as §3
Rattus norvegicus [8] = assay: Distribution of radioactivity in rat brain region cerebellum 60 min after intravenous administration of iodine labeled compound in absence of blocker in study 1; type: ADME, organism-based; conditions: in vivo, 1 h; summary of the method: as §2
Rattus norvegicus [9] = assay: Distribution of radioactivity in rat kidney 30 min after intravenous administration of iodine labeled compound; type: ADME, organism-based; conditions: in vivo, 0.5 h
Summary of the method: (§4)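 Tail-vein injection of [123I]ZIENT (10 μCi in 0.2 mL 10% EtOH/0.9% NaCl, then 0.4 mL saline flush) into ketamine-anaesthetised male Sprague–Dawley rats (225–300 g). Animals were killed by cardiac excision at set times. Organs were excised, rinsed, blotted, weighed and gamma-counted. % dose/g was calculated against diluted aliquots of injectate. Mean ± SE, n=4–5.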

Rattus norvegicus [10] = assay: Distribution of radioactivity in rat lung 60 min after intravenous administration of iodine labeled compound; type: ADME, organism-based; conditions: in vivo, 1 h; summary of the method: as §4
Rattus norvegicus [11] = assay: Ratio of distribution of radioactivity in rat brain striatum and cerebellum 60 min after intravenous administration of iodine labeled compound; type: ADME, organism-based; conditions: in vivo, 1 h
Summary of the method: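 Male Sprague–Dawley rats (225–300 g), ketamine anesthesia, injected via tail vein with [123I]ZIENT (10 μCi in 0.2 mL 10% EtOH/0.9% NaCl, 0.4 mL saline flush). Killed at 5, 30, 60 or 120 min. Striatum and cerebellum dissected, weighed, γ-counted. Decay-corrected %injected dose/g taken against diluted injectate. Ratio is striatum over cerebellum. Four or five rats per time point, mean ± standard error.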

Rattus norvegicus [12] = assay: Distribution of radioactivity in rat brain region striatum 60 min after intravenous administration of iodine labeled compound in presence of fluvoxamine blocker in study 1; type: ADME, organism-based; conditions: in vivo, 1 h
Summary of the method: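 Male Sprague–Dawley rats (250–300 g), ketamine-anaesthetised, received [123I]ZIENT (10 μCi) in 0.2 mL 10% ethanol/0.9% NaCl via the tail vein. […] Rats were killed at 60 min with pentobarbital, brain regions dissected and gamma-counted. Values are % dose/g from decay-corrected, background-subtracted counts against the diluted injected dose.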

Rattus norvegicus [13] = assay: Distribution of radioactivity in rat testis 30 min after intravenous administration of iodine labeled compound; type: ADME, organism-based; conditions: in vivo, 0.5 h; summary of the method: as §4
Rattus norvegicus [14] = assay: Distribution of radioactivity in rat brain pons 120 min after intravenous administration of iodine labeled compound; type: ADME, organism-based; conditions: in vivo, 2 h; summary of the method: as §1
Rattus norvegicus [15] = assay: Ratio of distribution of radioactivity in rat brain region prefrontal cortex and cerebellum 60 min after intravenous administration of iodine labeled compound in presence of fluvoxamine blocker in study 1; type: ADME, organism-based; conditions: in vivo, 1 h
Rattus norvegicus [16] = assay: Distribution of radioactivity in rat kidney 120 min after intravenous administration of iodine labeled compound; type: ADME, organism-based; conditions: in vivo, 2 h; summary of the method: as §4
Rattus norvegicus [17] = assay: Distribution of radioactivity in rat brain prefrontal cortex 120 min after intravenous administration of iodine labeled compound; type: ADME, organism-based; conditions: in vivo, 2 h; summary of the method: as §1
Rattus norvegicus [18] = assay: Distribution of radioactivity in rat brain region prefrontal cortex 60 min after intravenous administration of iodine labeled compound in absence of blocker in study 1; type: ADME, organism-based; conditions: in vivo, 1 h; summary of the method: as §2
Rattus norvegicus [19] = assay: Ratio of distribution of radioactivity in rat brain region striatum and cerebellum 60 min after intravenous administration of iodine labeled compound in presence of reboxetine blocker in study 2; type: ADME, organism-based; conditions: in vivo, 1 h
Rattus norvegicus [20] = assay: Ratio of distribution of radioactivity in rat brain region striatum and cerebellum 60 min after intravenous administration of iodine labeled compound in absence of blocker in study 2; type: ADME, organism-based; conditions: in vivo, 1 h
Rattus norvegicus [21] = assay: Ratio of distribution of radioactivity in rat brain region hypothalamus and cerebellum 60 min after intravenous administration of iodine labeled compound in presence of RTI-113 blocker in study 1; type: ADME, organism-based; conditions: in vivo, 1 h
Rattus norvegicus [22] = assay: Distribution of radioactivity in rat thyroid 120 min after intravenous administration of iodine labeled compound; type: ADME, organism-based, Thyroid gland; conditions: in vivo, 2 h; summary of the method: as §4
Rattus norvegicus [23] = assay: Distribution of radioactivity in rat heart 60 min after intravenous administration of iodine labeled compound; type: ADME, organism-based; conditions: in vivo, 1 h; summary of the method: as §4
Rattus norvegicus [24] = assay: Distribution of radioactivity in rat thyroid 5 min after intravenous administration of iodine labeled compound; type: ADME, organism-based, Thyroid gland; conditions: in vivo; summary of the method: as §4
Rattus norvegicus [25] = assay: Distribution of radioactivity in rat brain region prefrontal cortex 60 min after intravenous administration of iodine labeled compound in presence of reboxetine blocker in study 2; type: ADME, organism-based; conditions: in vivo, 1 h; summary of the method: as §2
Rattus norvegicus [26] = assay: Distribution of radioactivity in rat heart 120 min after intravenous administration of iodine labeled compound; type: ADME, organism-based; conditions: in vivo, 2 h; summary of the method: as §4
Rattus norvegicus [27] = assay: Distribution of radioactivity in rat muscle tissue 30 min after intravenous administration of iodine labeled compound; type: ADME, organism-based; conditions: in vivo, 0.5 h; summary of the method: as §4
Rattus norvegicus [28] = assay: Ratio of distribution of radioactivity in rat brain hypothalamus and cerebellum 5 min after intravenous administration of iodine labeled compound; type: ADME, organism-based; conditions: in vivo; summary of the method: as §3
Rattus norvegicus [29] = assay: Ratio of distribution of radioactivity in rat brain hypothalamus and cerebellum 60 min after intravenous administration of iodine labeled compound; type: ADME, organism-based; conditions: in vivo, 1 h; summary of the method: as §3
Rattus norvegicus [30] = assay: Distribution of radioactivity in rat spleen 60 min after intravenous administration of iodine labeled compound; type: ADME, organism-based; conditions: in vivo, 1 h; summary of the method: as §4
Rattus norvegicus [31] = assay: Distribution of radioactivity in rat lung 30 min after intravenous administration of iodine labeled compound; type: ADME, organism-based; conditions: in vivo, 0.5 h; summary of the method: as §4
Rattus norvegicus [32] = assay: Distribution of radioactivity in rat brain region cerebellum 60 min after intravenous administration of iodine labeled compound in presence of fluvoxamine blocker in study 1; type: ADME, organism-based; conditions: in vivo, 1 h; summary of the method: as §2
Rattus norvegicus [33] = assay: Distribution of radioactivity in rat brain region pons 60 min after intravenous administration of iodine labeled compound in presence of reboxetine blocker in study 2; type: ADME, organism-based; conditions: in vivo, 1 h; summary of the method: as §2
Rattus norvegicus [34] = assay: Distribution of radioactivity in rat brain region frontal cortex 60 min after intravenous administration of iodine labeled compound in absence of blocker in study 1; type: ADME, organism-based; conditions: in vivo, 1 h; summary of the method: as §2

## COC(=O)[C@@H]1C2CCC(C[C@@H]1c1ccc(/C=C\I)cc1)N2 (some centres undefined)
Rattus norvegicus [1]
  Distribution (dose/g): 3.12%
Rattus norvegicus [2]
  Distribution (dose/g): 0.77%
Rattus norvegicus [3]
  Distribution (dose/g): 0.56%
Rattus norvegicus [4]
  Distribution (dose/g): 0.49%
Rattus norvegicus [5]
  Distribution (dose/g): 2.38%
Rattus norvegicus [6]
  Distribution (dose/g): 2.56%
Rattus norvegicus [7]
  Distribution (dose/g): 4.92%
Rattus norvegicus [8]
  Distribution (dose/g): 0.24% and 0.19%
Rattus norvegicus [9]
  Distribution (dose/g): 0.49%
Rattus norvegicus [10]
  Distribution (dose/g): 1.41%
Rattus norvegicus [11]
  Distribution (dose/g): 2.72%
Rattus norvegicus [12]
  Distribution (dose/g): 0.3%
Rattus norvegicus [13]
  Distribution (dose/g): 0.34%
Rattus norvegicus [14]
  Distribution (dose/g): 0.4%
Rattus norvegicus [15]
  Distribution (dose/g): 1.65%
Rattus norvegicus [16]
  Distribution (dose/g): 0.31%
Rattus norvegicus [17]
  Distribution (dose/g): 0.49%
Rattus norvegicus [18]
  Distribution (dose/g): 0.93%
Rattus norvegicus [19]
  Distribution (dose/g): 3.04%
Rattus norvegicus [20]
  Distribution (dose/g): 3.32%
Rattus norvegicus [21]
  Distribution (dose/g): 3.2%
Rattus norvegicus [22]
  Distribution (dose/g): 1.87%
Rattus norvegicus [23]
  Distribution (dose/g): 0.29%
Rattus norvegicus [24]
  Distribution (dose/g): 0.17%
Rattus norvegicus [25]
  Distribution (dose/g): 0.69%
Rattus norvegicus [26]
  Distribution (dose/g): 0.22%
Rattus norvegicus [27]
  Distribution (dose/g): 0.23%
Rattus norvegicus [28]
  Distribution (dose/g): 1.09%
Rattus norvegicus [29]
  Distribution (dose/g): 3.08%
Rattus norvegicus [30]
  Distribution (dose/g): 0.61%
Rattus norvegicus [31]
  Distribution (dose/g): 1.59%
Rattus norvegicus [32]
  Distribution (dose/g): 0.17%
Rattus norvegicus [33]
  Distribution (dose/g): 0.53%
Rattus norvegicus [34]
  Distribution (dose/g): 0.75%

— ChEMBL document CHEMBL1136726, “Synthesis and characterization of iodine-123 labeled 2beta-carbomethoxy-3beta-(4'-((Z)-2-iodoethenyl)phenyl)nortropane. A ligand for in vivo imaging of serotonin transporters by single-photon-emission tomography” (J Med Chem, 2003)
